Results as given in ChEMBL document CHEMBL3576819, “Design, synthesis, biological evaluation and molecular docking studies of phenylpropanoid derivatives as potent anti-hepatitis B virus agents” (Eur J Med Chem, 2015).
pIC50: −log10 of the molar value.

Tests used:
[1] = system: Hepatitis B virus; experiment: Antiviral activity against Hepatitis B virus infected in human HepG2.2.15 cells assessed as inhibition of HBeAg secretion at 75 uM after 6 days by ELISA; type: functional; details: HepG2 2.2.15, 144 h
Outline: (§1)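 HepG2.2.15 cells (MEM, 10% FBS, 380 µg/ml G418) seeded at 1×10^5 cells/ml, held 24 h at 37 °C, then treated with various drug concentrations; medium with drug renewed every 3 d for up to 9 d. Culture medium sampled on days 3, 6 and 9, stored at -20 °C, and assayed for secreted antigen. Lamivudine as positive control; IC50 = 50% inhibition of secretion; means of at least two experiments.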

[2] = system: Hepatitis B virus; experiment: Antiviral activity against Hepatitis B virus infected in human HepG2.2.15 cells assessed as inhibition of HBsAg secretion at 37.5 uM after 3 days by ELISA; type: functional; details: HepG2 2.2.15, 72 h; outline: as §1
[3] = system: Hepatitis B virus; experiment: Antiviral activity against Hepatitis B virus infected in human HepG2.2.15 cells assessed as cell survival at 37.5 uM after 9 days (reference value: 100%); type: functional; details: HepG2 2.2.15, 216 h
Outline: (§2)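 HepG2.2.15 cells (MEM, 10% FBS, 380 µg/ml G418, 37 °C, 5% CO2) seeded at 1×10^5 cells/ml, cultured 24 h, then exposed to various drug concentrations; drug-containing medium renewed every 3 d. OD read at 450 nm after 9 days; percent cell death calculated; CC50 = concentration killing 50% of cells. Means of at least two experiments.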

[4] = system: Hepatitis B virus; experiment: Antiviral activity against Hepatitis B virus infected in human HepG2.2.15 cells assessed as inhibition of HBeAg secretion at 37.5 uM after 6 days by ELISA; type: functional; details: HepG2 2.2.15, 144 h; outline: as §1
[5] = system: Hepatitis B virus; experiment: Antiviral activity against Hepatitis B virus infected in human HepG2.2.15 cells assessed as inhibition of HBsAg secretion at 300 uM after 6 days by ELISA; type: functional; details: HepG2 2.2.15, 144 h; outline: as §1
[6] = Cytotoxicity against human HepG2.2.15 cells assessed as cell death after 9 days by MTT assay; type: cell-based, HepG2 2.2.15; outline: as §2
[7] = Selectivity index, ratio of CC50 for human HepG2.2.15 cells to IC50 for Hepatitis B virus infected in human HepG2.2.15 cells assessed as inhibition of HBeAg secretion; type: functional
Outline: (§3)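 Selectivity index computed as CC50/IC50, with CC50 from cell death of HepG2.2.15 cells after 9 days of treatment (OD 450 nm) and IC50 from 50% inhibition of HBeAg or HBsAg secretion in the same cells; medium with drug renewed every 3 d.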

[8] = system: Hepatitis B virus; experiment: Antiviral activity against Hepatitis B virus infected in human HepG2.2.15 cells assessed as inhibition of HBsAg secretion by ELISA; type: functional, organism-based; details: HepG2 2.2.15; outline: as §1
[9] = system: Hepatitis B virus; experiment: Antiviral activity against Hepatitis B virus infected in human HepG2.2.15 cells assessed as inhibition of HBeAg secretion at 150 uM after 9 days by ELISA; type: functional; details: HepG2 2.2.15, 216 h; outline: as §1
[10] = system: Hepatitis B virus; experiment: Antiviral activity against Hepatitis B virus infected in human HepG2.2.15 cells assessed as inhibition of HBeAg secretion at 75 uM after 9 days by ELISA; type: functional; details: HepG2 2.2.15, 216 h; outline: as §1
[11] = system: Hepatitis B virus; experiment: Antiviral activity against Hepatitis B virus infected in human HepG2.2.15 cells assessed as inhibition of HBsAg secretion at 75 uM after 3 days by ELISA; type: functional; details: HepG2 2.2.15, 72 h; outline: as §1
[12] = system: Hepatitis B virus; experiment: Antiviral activity against Hepatitis B virus infected in human HepG2.2.15 cells assessed as inhibition of HBeAg secretion at 150 uM after 6 days by ELISA; type: functional; details: HepG2 2.2.15, 144 h; outline: as §1
[13] = system: Hepatitis B virus; experiment: Antiviral activity against Hepatitis B virus infected in human HepG2.2.15 cells assessed as inhibition of HBsAg secretion at 75 uM after 6 days by ELISA; type: functional; details: HepG2 2.2.15, 144 h; outline: as §1
[14] = system: Hepatitis B virus; experiment: Antiviral activity against Hepatitis B virus infected in human HepG2.2.15 cells assessed as cell survival at 150 uM after 9 days (reference value: 100%); type: functional; details: HepG2 2.2.15, 216 h; outline: as §2
[15] = system: Hepatitis B virus; experiment: Antiviral activity against Hepatitis B virus infected in human HepG2.2.15 cells assessed as inhibition of HBeAg secretion at 75 uM after 3 days by ELISA; type: functional; details: HepG2 2.2.15, 72 h; outline: as §1
[16] = system: Hepatitis B virus; experiment: Antiviral activity against Hepatitis B virus infected in human HepG2.2.15 cells assessed as inhibition of HBsAg secretion at 75 uM after 9 days by ELISA; type: functional; details: HepG2 2.2.15, 216 h; outline: as §1
[17] = system: Hepatitis B virus; experiment: Antiviral activity against Hepatitis B virus infected in human HepG2.2.15 cells assessed as inhibition of HBsAg secretion at 150 uM after 6 days by ELISA; type: functional; details: HepG2 2.2.15, 144 h; outline: as §1
[18] = system: Hepatitis B virus; experiment: Antiviral activity against Hepatitis B virus infected in human HepG2.2.15 cells assessed as inhibition of HBsAg secretion at 150 uM after 3 days by ELISA; type: functional; details: HepG2 2.2.15, 72 h; outline: as §1
[19] = system: Hepatitis B virus; experiment: Antiviral activity against Hepatitis B virus infected in human HepG2.2.15 cells assessed as cell survival at 75 uM after 9 days (reference value: 100%); type: functional; details: HepG2 2.2.15, 216 h; outline: as §2
[20] = system: Hepatitis B virus; experiment: Antiviral activity against Hepatitis B virus infected in human HepG2.2.15 cells assessed as inhibition of HBsAg secretion at 150 uM after 9 days by ELISA; type: functional; details: HepG2 2.2.15, 216 h; outline: as §1
[21] = system: Hepatitis B virus; experiment: Antiviral activity against Hepatitis B virus infected in human HepG2.2.15 cells assessed as inhibition of HBeAg secretion at 300 uM after 6 days by ELISA; type: functional; details: HepG2 2.2.15, 144 h; outline: as §1
[22] = system: Hepatitis B virus; experiment: Antiviral activity against Hepatitis B virus infected in human HepG2.2.15 cells assessed as inhibition of HBeAg secretion at 37.5 uM after 3 days by ELISA; type: functional; details: HepG2 2.2.15, 72 h; outline: as §1
[23] = system: Hepatitis B virus; experiment: Antiviral activity against Hepatitis B virus infected in human HepG2.2.15 cells assessed as inhibition of HBeAg secretion at 37.5 uM after 9 days by ELISA; type: functional; details: HepG2 2.2.15, 216 h; outline: as §1
[24] = Selectivity index, ratio of CC50 for human HepG2.2.15 cells to IC50 for Hepatitis B virus infected in human HepG2.2.15 cells assessed as inhibition of HBsAg secretion; type: functional; outline: as §3
[25] = system: Hepatitis B virus; experiment: Antiviral activity against Hepatitis B virus infected in human HepG2.2.15 cells assessed as inhibition of HBeAg secretion at 300 uM after 3 days by ELISA; type: functional; details: HepG2 2.2.15, 72 h; outline: as §1
[26] = system: Hepatitis B virus; experiment: Antiviral activity against Hepatitis B virus infected in human HepG2.2.15 cells assessed as inhibition of HBsAg secretion at 300 uM after 3 days by ELISA; type: functional; details: HepG2 2.2.15, 72 h; outline: as §1
[27] = system: Hepatitis B virus; experiment: Antiviral activity against Hepatitis B virus infected in human HepG2.2.15 cells assessed as cell survival at 300 uM after 9 days (reference value: 100%); type: functional; details: HepG2 2.2.15, 216 h; outline: as §2
[28] = system: Hepatitis B virus; experiment: Antiviral activity against Hepatitis B virus infected in human HepG2.2.15 cells assessed as inhibition of HBsAg secretion at 37.5 uM after 9 days by ELISA; type: functional; details: HepG2 2.2.15, 216 h; outline: as §1
[29] = system: Hepatitis B virus; experiment: Antiviral activity against Hepatitis B virus infected in human HepG2.2.15 cells assessed as inhibition of HBeAg secretion by ELISA; type: functional, organism-based; details: HepG2 2.2.15; outline: as §1
[30] = system: Hepatitis B virus; experiment: Antiviral activity against Hepatitis B virus infected in human HepG2.2.15 cells assessed as inhibition of HBsAg secretion at 300 uM after 9 days by ELISA; type: functional; details: HepG2 2.2.15, 216 h; outline: as §1
[31] = system: Hepatitis B virus; experiment: Antiviral activity against Hepatitis B virus infected in human HepG2.2.15 cells assessed as inhibition of HBeAg secretion at 150 uM after 3 days by ELISA; type: functional; details: HepG2 2.2.15, 72 h; outline: as §1
[32] = system: Hepatitis B virus; experiment: Antiviral activity against Hepatitis B virus infected in human HepG2.2.15 cells assessed as inhibition of HBeAg secretion at 300 uM after 9 days by ELISA; type: functional; details: HepG2 2.2.15, 216 h; outline: as §1
[33] = system: Hepatitis B virus; experiment: Antiviral activity against Hepatitis B virus infected in human HepG2.2.15 cells assessed as inhibition of HBsAg secretion at 37.5 uM after 6 days by ELISA; type: functional; details: HepG2 2.2.15, 144 h; outline: as §1

Compound	inhibition at 75 µM [1]	inhibition at 37.5 µM [2]	viability at 37.5 µM [3]	inhibition at 37.5 µM [4]	inhibition at 300 µM [5]	CC50 at 216 h [6]	Ratio CC50/IC50 [7]	pIC50 [8]	inhibition at 150 µM [9]	inhibition at 75 µM [10]	inhibition at 75 µM [11]	inhibition at 150 µM [12]	inhibition at 75 µM [13]	viability at 150 µM [14]	inhibition at 75 µM [15]	inhibition at 75 µM [16]	inhibition at 150 µM [17]	inhibition at 150 µM [18]	viability at 75 µM [19]	inhibition at 150 µM [20]	other results
O=C(/C=C/c1ccc2c(c1)OCO2)O/N=C/c1ccco1	45.8%	22.3%	94.4%	26%	79.5%	480 µM	5.86	4.19	59.1%	47%	31.2%	56.5%	54.6%	73.8%	24.8%	59.5%	70.4%	42.9%	85.5%	70.5%	inhibition at 300 µM [21]: 71%; inhibition at 37.5 µM [22]: 16.9%; inhibition at 37.5 µM [23]: 30.3%; Ratio CC50/IC50 [24]: 7.42; inhibition at 300 µM [25]: 47.2%; inhibition at 300 µM [26]: 57.9%; viability at 300 µM [27]: 43%; inhibition at 37.5 µM [28]: 32.4%; pIC50 [29]: 4.09; inhibition at 300 µM [30]: 85.4%; inhibition at 150 µM [31]: 35.2%; inhibition at 300 µM [32]: 86.7%; inhibition at 37.5 µM [33]: 31.5%
COc1ccc(/C=C/C(=O)O/N=C/c2cccs2)cc1OC	15.3%	17.4%	114%	8.58%	52.6%	574 µM	1.52	3.64	26.9%	22.6%	28.4%	20.4%	29.6%	98.7%	7.04%	29.3%	41.2%	40.7%	101%	42.8%	inhibition at 300 µM [21]: 35.4%; inhibition at 37.5 µM [22]: 0.63%; inhibition at 37.5 µM [23]: 18.6%; Ratio CC50/IC50 [24]: 2.51; inhibition at 300 µM [25]: 14.3%; inhibition at 300 µM [26]: 47.6%; viability at 300 µM [27]: 97.7%; inhibition at 37.5 µM [28]: 20.5%; pIC50 [29]: 3.42; inhibition at 300 µM [30]: 55%; inhibition at 150 µM [31]: 11.8%; inhibition at 300 µM [32]: 52.3%; inhibition at 37.5 µM [33]: 19.8%
COc1cc(/C=C/C(=O)O/N=C/c2cccs2)cc2c1OCO2	33.8%	19.1%	119%	16.1%	67.3%	677 µM	6.47	4.13	57.9%	48.9%	35.5%	40%	37.4%	97.5%	25.6%	56.1%	50.7%	46.6%	107%	68.2%	inhibition at 300 µM [21]: 51.1%; inhibition at 37.5 µM [22]: 12.7%; inhibition at 37.5 µM [23]: 29.2%; Ratio CC50/IC50 [24]: 9.1; inhibition at 300 µM [25]: 41.9%; inhibition at 300 µM [26]: 59.3%; viability at 300 µM [27]: 95.6%; inhibition at 37.5 µM [28]: 29.7%; pIC50 [29]: 3.98; inhibition at 300 µM [30]: 77.9%; inhibition at 150 µM [31]: 33.8%; inhibition at 300 µM [32]: 65.8%; inhibition at 37.5 µM [33]: 23.3%
